Source: ChEMBL document CHEMBL5653631, “A Potent and Selective ULK1 Inhibitor Suppresses Autophagy and Sensitizes Cancer Cells to Nutrient Stress” (iScience, 2018)

What was measured:
[1] = biological target: Activin receptor type-1-like (Homo sapiens) (UniProt P37023); test: Inhibition of human recombinant ALK1 at 500 nM in presence of ATP by radiometric assay relative to control
Summary of the method: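 Panel of 327 recombinant human kinases, each assayed in vitro by radiometric activity assay in duplicate at a single inhibitor concentration per compound, chosen with reference to its ULK1 inhibition. Activity remaining was expressed as percent of vehicle control, and percent inhibition was calculated as 100 minus percent activity remaining.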

[2] = biological target: Fibroblast growth factor receptor 4 (Homo sapiens) (UniProt P22455); test: Inhibition of human recombinant FGFR4 at 500 nM in presence of ATP by radiometric assay relative to control
[3] = biological target: T1, Myosin-IIIb (Homo sapiens) (UniProt Q8WXR4); test: Inhibition of human recombinant MYO3B at 500 nM in presence of ATP by radiometric assay relative to control
T1 sequence (whole entry): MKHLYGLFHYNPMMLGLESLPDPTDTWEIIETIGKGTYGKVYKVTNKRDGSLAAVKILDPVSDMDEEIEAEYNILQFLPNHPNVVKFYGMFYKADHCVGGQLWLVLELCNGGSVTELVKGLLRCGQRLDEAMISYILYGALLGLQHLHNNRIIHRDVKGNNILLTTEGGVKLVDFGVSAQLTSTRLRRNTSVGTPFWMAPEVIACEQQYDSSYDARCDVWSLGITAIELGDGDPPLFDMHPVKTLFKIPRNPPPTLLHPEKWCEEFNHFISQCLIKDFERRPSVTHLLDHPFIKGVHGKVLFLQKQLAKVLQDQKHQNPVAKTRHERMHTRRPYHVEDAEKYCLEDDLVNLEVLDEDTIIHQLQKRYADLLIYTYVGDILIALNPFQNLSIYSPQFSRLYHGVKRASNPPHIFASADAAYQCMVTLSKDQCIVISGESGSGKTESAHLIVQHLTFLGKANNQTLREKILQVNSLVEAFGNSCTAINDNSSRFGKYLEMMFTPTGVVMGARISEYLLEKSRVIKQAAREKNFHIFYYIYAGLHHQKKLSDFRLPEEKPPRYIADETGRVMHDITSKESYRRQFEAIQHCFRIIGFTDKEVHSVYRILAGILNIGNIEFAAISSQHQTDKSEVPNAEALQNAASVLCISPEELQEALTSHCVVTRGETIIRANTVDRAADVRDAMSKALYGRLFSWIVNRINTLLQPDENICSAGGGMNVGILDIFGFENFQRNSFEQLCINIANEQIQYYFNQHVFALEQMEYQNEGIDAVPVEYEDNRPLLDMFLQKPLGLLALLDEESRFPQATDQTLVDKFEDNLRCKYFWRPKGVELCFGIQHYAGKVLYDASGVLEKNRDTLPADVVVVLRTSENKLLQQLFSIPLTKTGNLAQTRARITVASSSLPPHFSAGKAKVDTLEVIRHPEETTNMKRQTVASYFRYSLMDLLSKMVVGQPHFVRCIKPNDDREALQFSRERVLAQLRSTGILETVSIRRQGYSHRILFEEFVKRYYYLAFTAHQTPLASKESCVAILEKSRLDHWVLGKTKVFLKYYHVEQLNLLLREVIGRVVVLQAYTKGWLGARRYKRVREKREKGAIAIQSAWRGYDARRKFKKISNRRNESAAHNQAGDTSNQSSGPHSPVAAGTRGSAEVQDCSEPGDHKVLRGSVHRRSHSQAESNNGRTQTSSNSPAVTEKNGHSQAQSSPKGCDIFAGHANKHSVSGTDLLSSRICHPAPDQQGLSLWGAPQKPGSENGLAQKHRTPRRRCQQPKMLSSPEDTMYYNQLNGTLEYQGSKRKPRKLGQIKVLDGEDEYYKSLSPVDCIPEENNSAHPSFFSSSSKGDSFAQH

[4] = biological target: Protein kinase C eta type (Homo sapiens) (UniProt P24723); test: Inhibition of human recombinant PKCH at 500 nM in presence of ATP by radiometric assay relative to control
[5] = biological target: Protein kinase C theta type (Homo sapiens) (UniProt Q04759); test: Inhibition of human recombinant PKCt at 500 nM in presence of ATP by radiometric assay relative to control
[6] = biological target: Receptor-interacting serine/threonine-protein kinase 2 (Homo sapiens) (UniProt O43353); test: Inhibition of human recombinant RIPK2 at 500 nM in presence of ATP by radiometric assay relative to control
[7] = biological target: Serine/threonine-protein kinase VRK2 (Homo sapiens) (UniProt Q86Y07); test: Inhibition of human recombinant VRK2 at 500 nM in presence of ATP by radiometric assay relative to control
[8] = biological target: Epidermal growth factor receptor (Homo sapiens) (UniProt P00533); test: Inhibition of human recombinant EGFR at 500 nM related to control ULK1
[9] = biological target: Insulin receptor (Homo sapiens) (UniProt P06213); test: Inhibition of human recombinant INSR at 500 nM related to control ULK1
[10] = biological target: Protein kinase C delta type (Homo sapiens) (UniProt Q05655); test: Inhibition of human recombinant PKCd at 500 nM related to control ULK1
[11] = biological target: Calcium/calmodulin-dependent protein kinase type 1B (Homo sapiens) (UniProt Q6P2M8); test: Inhibition of human recombinant CaMK1b at 15 nM in presence of ATP by radiometric assay relative to control
[12] = biological target: Ribosomal protein S6 kinase alpha-2 (Homo sapiens) (UniProt Q15349); test: Inhibition of human recombinant RSK3 at 15 nM in presence of ATP by radiometric assay relative to control
[13] = biological target: STE20-like serine/threonine-protein kinase (Homo sapiens) (UniProt Q9H2G2); test: Inhibition of human recombinant SLK at 15 nM in presence of ATP by radiometric assay relative to control
[14] = biological target: Hepatocyte growth factor receptor (Homo sapiens) (UniProt P08581); test: Inhibition of human recombinant MET at 15 nM related to control ULK1
[15] = biological target: Serine/threonine-protein kinase MAK (Homo sapiens) (UniProt P20794); test: Inhibition of human recombinant MAK at 15 nM in presence of ATP by radiometric assay relative to control
[16] = biological target: Serine/threonine-protein kinase 24 (Homo sapiens) (UniProt Q9Y6E0); test: Inhibition of human recombinant MST3 at 40 nM in presence of ATP by radiometric assay relative to control
[17] = biological target: Focal adhesion kinase 1 (Homo sapiens) (UniProt Q05397); test: Inhibition of human recombinant FAK at 40 nM related to control ULK1

Sequence of Receptor-interacting serine/threonine-protein kinase 2 (Homo sapiens) (O43353 whole entry): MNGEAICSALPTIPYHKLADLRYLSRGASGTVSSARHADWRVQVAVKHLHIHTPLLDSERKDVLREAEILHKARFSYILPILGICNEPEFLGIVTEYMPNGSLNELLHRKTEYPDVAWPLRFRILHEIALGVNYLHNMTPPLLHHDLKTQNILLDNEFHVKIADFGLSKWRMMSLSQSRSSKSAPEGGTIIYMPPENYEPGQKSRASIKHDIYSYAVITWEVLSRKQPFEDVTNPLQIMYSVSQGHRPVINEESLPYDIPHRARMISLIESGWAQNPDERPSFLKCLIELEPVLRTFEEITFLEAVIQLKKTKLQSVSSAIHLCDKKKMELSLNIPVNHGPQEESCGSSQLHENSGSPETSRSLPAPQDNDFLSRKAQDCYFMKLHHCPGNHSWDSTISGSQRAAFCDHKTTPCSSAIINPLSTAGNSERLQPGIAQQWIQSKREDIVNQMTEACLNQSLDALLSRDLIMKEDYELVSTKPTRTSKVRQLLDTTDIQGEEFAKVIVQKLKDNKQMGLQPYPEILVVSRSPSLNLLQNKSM
Sequence of Protein kinase C theta type (Homo sapiens) (Q04759 whole entry, looked up): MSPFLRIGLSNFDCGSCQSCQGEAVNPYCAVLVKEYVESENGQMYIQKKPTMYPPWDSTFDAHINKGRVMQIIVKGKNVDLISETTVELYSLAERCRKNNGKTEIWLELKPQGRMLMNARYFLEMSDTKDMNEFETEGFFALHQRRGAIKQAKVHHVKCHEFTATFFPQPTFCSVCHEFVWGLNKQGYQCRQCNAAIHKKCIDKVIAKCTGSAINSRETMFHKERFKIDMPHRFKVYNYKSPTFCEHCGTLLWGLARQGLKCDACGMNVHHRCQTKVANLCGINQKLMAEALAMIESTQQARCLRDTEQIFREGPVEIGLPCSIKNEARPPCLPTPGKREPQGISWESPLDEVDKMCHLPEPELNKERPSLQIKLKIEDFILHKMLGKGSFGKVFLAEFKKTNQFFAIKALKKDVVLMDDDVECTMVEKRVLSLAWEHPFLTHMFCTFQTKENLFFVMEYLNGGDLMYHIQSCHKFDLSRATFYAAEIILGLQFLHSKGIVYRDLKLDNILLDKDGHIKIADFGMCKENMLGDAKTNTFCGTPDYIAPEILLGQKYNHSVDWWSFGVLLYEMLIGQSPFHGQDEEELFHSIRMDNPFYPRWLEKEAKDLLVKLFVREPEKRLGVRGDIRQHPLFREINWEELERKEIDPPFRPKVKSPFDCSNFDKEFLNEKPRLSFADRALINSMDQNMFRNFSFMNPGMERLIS
Sequence of Epidermal growth factor receptor (Homo sapiens) (P00533 whole entry): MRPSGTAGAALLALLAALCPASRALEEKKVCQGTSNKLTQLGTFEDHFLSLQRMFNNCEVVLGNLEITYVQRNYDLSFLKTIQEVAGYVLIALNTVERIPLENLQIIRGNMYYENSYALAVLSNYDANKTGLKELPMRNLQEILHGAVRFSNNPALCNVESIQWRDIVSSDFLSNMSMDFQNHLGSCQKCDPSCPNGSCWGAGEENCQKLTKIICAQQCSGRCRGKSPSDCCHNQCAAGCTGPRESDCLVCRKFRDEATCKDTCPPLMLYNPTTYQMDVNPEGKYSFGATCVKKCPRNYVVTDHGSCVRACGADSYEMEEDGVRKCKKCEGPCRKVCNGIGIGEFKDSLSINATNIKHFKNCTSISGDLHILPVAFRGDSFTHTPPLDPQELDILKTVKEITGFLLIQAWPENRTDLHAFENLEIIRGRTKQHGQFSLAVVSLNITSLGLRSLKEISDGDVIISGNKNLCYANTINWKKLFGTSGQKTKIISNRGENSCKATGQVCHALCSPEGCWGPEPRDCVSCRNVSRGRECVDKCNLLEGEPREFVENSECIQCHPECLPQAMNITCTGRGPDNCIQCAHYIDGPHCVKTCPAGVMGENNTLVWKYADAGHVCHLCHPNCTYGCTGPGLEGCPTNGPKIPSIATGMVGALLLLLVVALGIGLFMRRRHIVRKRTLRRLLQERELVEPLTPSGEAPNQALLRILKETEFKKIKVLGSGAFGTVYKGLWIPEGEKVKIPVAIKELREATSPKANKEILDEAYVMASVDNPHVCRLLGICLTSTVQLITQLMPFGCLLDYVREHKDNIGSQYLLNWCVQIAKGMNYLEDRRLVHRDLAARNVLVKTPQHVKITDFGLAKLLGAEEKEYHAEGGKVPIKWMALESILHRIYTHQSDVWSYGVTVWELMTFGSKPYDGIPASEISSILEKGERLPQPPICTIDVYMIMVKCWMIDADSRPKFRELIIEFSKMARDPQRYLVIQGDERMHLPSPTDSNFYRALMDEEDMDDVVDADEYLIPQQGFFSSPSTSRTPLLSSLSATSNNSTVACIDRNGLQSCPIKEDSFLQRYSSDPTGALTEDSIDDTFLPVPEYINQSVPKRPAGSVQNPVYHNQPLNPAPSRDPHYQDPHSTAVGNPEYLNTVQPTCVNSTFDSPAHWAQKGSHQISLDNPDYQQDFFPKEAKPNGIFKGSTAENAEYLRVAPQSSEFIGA
Sequence of Serine/threonine-protein kinase 24 (Homo sapiens) (Q9Y6E0 whole entry, looked up): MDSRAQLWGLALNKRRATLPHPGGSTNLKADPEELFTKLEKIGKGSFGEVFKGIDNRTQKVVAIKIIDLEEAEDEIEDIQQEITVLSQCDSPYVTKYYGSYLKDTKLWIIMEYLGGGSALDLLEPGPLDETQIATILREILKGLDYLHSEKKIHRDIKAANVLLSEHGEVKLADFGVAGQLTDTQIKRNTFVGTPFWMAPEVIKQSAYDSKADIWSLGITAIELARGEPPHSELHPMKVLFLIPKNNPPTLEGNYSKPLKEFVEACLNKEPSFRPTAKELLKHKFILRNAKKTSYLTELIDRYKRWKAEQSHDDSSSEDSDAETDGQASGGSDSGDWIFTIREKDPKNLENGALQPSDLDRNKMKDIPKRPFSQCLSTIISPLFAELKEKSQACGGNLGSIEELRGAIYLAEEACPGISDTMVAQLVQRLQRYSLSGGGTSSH
Sequence of Insulin receptor (Homo sapiens) (P06213 28-758 limits assumed): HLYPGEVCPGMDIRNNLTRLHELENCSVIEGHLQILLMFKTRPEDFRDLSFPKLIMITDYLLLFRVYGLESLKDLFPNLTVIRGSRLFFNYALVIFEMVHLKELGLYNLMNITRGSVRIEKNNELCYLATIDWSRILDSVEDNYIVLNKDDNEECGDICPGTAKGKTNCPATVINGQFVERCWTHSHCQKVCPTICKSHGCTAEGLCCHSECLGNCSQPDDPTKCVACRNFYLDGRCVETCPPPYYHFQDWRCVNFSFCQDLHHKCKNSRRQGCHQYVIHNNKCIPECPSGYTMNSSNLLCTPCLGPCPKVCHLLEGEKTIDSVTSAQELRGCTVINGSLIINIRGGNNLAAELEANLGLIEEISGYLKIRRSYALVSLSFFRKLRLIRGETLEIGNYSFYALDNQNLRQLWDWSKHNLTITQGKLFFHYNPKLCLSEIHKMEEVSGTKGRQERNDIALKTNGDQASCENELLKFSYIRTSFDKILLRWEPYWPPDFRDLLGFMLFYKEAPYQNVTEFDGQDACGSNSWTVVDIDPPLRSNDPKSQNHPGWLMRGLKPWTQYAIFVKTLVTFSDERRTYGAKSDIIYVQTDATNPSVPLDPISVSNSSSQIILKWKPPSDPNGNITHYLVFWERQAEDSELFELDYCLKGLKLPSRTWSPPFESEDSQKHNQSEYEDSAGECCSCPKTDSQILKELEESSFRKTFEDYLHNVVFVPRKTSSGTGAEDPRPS
Sequence of Insulin receptor (Homo sapiens) (P06213 763-1382 limits assumed): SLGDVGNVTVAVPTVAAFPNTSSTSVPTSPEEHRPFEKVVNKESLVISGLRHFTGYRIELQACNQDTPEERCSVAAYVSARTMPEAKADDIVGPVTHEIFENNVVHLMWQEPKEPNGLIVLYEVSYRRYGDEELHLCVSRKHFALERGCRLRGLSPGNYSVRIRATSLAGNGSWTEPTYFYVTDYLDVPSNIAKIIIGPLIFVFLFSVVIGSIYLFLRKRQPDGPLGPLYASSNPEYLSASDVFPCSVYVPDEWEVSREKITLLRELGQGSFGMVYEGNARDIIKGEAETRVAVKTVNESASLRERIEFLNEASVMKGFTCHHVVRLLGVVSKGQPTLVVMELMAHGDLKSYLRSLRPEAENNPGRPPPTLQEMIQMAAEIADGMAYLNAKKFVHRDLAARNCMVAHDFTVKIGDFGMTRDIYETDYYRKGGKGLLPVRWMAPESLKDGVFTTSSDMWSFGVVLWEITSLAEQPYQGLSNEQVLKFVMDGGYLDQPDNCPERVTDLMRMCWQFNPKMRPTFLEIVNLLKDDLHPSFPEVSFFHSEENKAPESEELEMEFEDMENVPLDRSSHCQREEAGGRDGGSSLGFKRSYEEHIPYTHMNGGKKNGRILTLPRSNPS
Sequence of Ribosomal protein S6 kinase alpha-2 (Homo sapiens) (Q15349 whole entry): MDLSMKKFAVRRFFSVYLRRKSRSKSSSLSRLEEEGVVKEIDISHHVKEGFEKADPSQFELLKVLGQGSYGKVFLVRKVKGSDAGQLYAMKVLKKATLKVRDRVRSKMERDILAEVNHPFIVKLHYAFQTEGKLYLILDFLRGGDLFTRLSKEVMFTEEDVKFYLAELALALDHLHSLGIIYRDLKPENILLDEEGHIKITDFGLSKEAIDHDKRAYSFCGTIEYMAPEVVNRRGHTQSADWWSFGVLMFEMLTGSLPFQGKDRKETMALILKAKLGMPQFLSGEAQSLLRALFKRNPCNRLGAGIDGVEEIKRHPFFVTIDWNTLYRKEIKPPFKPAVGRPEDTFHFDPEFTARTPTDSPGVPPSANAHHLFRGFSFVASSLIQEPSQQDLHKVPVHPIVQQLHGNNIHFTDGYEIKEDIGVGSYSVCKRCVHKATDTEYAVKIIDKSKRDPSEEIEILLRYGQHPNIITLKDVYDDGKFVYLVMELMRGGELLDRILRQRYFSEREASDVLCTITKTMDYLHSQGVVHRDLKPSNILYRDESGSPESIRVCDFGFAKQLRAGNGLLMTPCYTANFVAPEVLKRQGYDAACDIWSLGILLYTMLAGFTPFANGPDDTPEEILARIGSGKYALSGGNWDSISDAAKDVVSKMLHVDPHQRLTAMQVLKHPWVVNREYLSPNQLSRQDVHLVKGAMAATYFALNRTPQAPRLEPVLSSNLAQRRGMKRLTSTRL

CNC(=O)c1ccccc1Oc1nc(Nc2cc(OC)c(OC)c(OC)c2)ncc1Br
inhibition [1]: 0%
inhibition [2]: 10%
inhibition [3]: 11%
inhibition [4]: 7%
inhibition [5]: 0%
inhibition [6]: 0%
inhibition [7]: 23%
fold change (FC) [8]: 0.04
fold change (FC) [9]: 0
fold change (FC) [10]: 0.04

CC(C)[C@H](NC(=O)c1cc(-c2cnn3cc(-c4ccc(OCCN5CCCCC5)cc4)cnc23)cs1)C(F)(F)F
inhibition [11]: 0%
inhibition [12]: 3%
inhibition [13]: 22%
fold change (FC) [14]: 0
inhibition [15]: 5%

O=C(N[C@@H](C1CC1)C(F)(F)F)c1cc(-c2cnn3cc(-c4ccc(F)cc4)cnc23)cs1
inhibition [16]: 20%
fold change (FC) [17]: 0
